Screening data (PubChem)
PolyA inh – polyadenylation inhibitors in yeast reporter cells, primary screen, luminescence, S. cerevisiae; S. cerevisiae SKY197-pL101 polyadenylation reporter, beta-gal luminescence; efflux-impaired pdr1/pdr3 knockout yeast; score 100 = 6 SD above DMSO; 0.02% of 300,000 active; activity score, % at 12 µM;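 active = lowest replicate activity score at least 50, where 100 means six control SD above control mean; inconclusive = lowest score under 50 but half or more replicates reach 50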;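 note: yeast exposed to compound for 9 h at 30 °C; higher score means more reporter readthrough which indicates perturbed polyadenylation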
STK33 kinase inh – inhibitors of purified STK33 kinase, primary screen, biochemical, ADP-Glo luminescence, homogeneous, cell-free | Serine/threonine-protein kinase 33 (Homo sapiens), Q9BYT3 | MBP phosphorylation | inhibition, % at 10 µM | 0.073% of 320,000 active;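 active = inhibition at or above 25%, using the most active replicate where run in duplicate; inactive = inhibition below 25%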
Target sequence (Q9BYT3 whole entry, looked up): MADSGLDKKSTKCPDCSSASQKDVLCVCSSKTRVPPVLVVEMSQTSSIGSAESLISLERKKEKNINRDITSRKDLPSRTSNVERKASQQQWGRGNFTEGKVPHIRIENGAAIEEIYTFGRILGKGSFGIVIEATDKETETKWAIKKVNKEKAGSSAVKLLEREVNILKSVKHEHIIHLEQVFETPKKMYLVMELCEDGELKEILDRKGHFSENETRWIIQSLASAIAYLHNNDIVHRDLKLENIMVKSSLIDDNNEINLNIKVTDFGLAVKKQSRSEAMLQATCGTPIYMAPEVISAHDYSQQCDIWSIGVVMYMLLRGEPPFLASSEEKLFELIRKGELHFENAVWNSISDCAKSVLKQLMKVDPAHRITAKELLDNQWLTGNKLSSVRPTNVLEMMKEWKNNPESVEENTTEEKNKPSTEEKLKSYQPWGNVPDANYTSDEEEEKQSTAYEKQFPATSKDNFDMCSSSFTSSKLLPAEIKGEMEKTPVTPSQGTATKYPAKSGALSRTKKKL
GSK3A inh – blockers of GSK3A enzyme activity – biochemical, luminescence, cell-free homogeneous, HTS, primary screen. 0.1% of 320,000 active. inhibition, % at 10 µM. GSK-3 alpha kinase, ADP-Glo luminescence, 60 min. Glycogen synthase kinase-3 alpha (Homo sapiens), P49840;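 active = more than half of replicates show inhibition above 20%; inconclusive = some but at most half of replicates above 20% inhibition; inactive = no replicate shows inhibition above 20%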;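 note: GST-tagged GSK-3 alpha with peptide substrate and 25 µM ATP; 0% = DMSO neutral wells and 100% = GW8510 positive control wells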
AI-2 QS mod – Vibrio harveyi AI-2 quorum sensing modulators, primary screen, JMH597 strain, luminescence/OD600 ratio; activity change, % at 7.5 µM; 0.4% of 300,000 active; Vibrio harveyi JMH597 AI-2 luminescence/OD600 ratio, 9 h; stronger effect = lower value; strain lacks LuxN and CqsS sensors; 0 = neutral-control median; in the data active = activity change below about -75%, passing the limit was not always enough; inconclusive = no clear call, values can overlap the other calls;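 note: luminescence divided by OD600 gain over 9 h not by final OD600 alone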
CR mimetic SO – reduction of superoxide in aged yeast, primary screen, HTS; 0.18% of 330,000 active; superoxide response (% of plate mean), % at 10 µM; S. cerevisiae aged cells, superoxide DHE fluorescence; stronger effect = lower value;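 active = superoxide response under a set limit, about three screen SD below normal, cut at about 65% in these data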;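 note: yeast aged for seven days with compound at 30 °C before DHE staining; 100% = average MFI of all compound-treated wells on the plate with controls excluded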
GSK3beta inhib – human GSK3beta kinase inhibitors, primary screen, biochemical, cell-free homogeneous, HTS; activity score (negative = inhibition), % at 10 µM; 0.038% of 300,000 active; GST-GSK3beta kinase, ADP-Glo luminescence, 60 min; stronger effect = lower value;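 active = more than half of replicate wells score below -50%, meaning over 50% inhibition versus plate controls; inconclusive = some replicates but at most half score below -50%; inactive = no replicate scores below -50%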;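 note: 0% = median DMSO wells and -100% = median GW8510 positive control wells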
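Assay system: GST-fused GSK3beta enzyme, cell-free / Medium: Tris pH 7.5 buffer with MgCl2, DTT, BSA, heparin / Also added: peptide substrate plus 25 µM ATP (final) / Compound: 10 µM single point / Timing: kinase reaction with compound 60 min at room temperature / Detection: ADP-Glo luminescence / Benchmarks: DMSO neutral wells and GW8510 at 20 µM as positive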
JMH597 growth rt – Vibrio harveyi growth inhibition, confirmation, counter-screen for AI-2 quorum sensing project, JMH597 strain, OD600 absorbance. shares compounds with AI-2 QS mod. 9 h; lacks LuxN and CqsS sensors. growth inhibition, % at 7.5 µM. 1% of 750 active;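 active = every replicate shows growth inhibition above 50%; inconclusive = at least half, but not all, replicates pass that cutoff; inactive = fewer than half of replicates pass it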
BB721 lum counter – luminescence inhibition in constitutive-on V. harveyi, confirmation, counter-screen for LuxS inhibitor project, strain BB721, luminescence readout | shares compounds with AI-2 QS mod | Vibrio harveyi BB721 luminescence, 9 h | inhibition, % at 7.5 µM | 95% of 750 active | AID 2727, 2010;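 active = inhibition above about 80% in every replicate, not just on average, limit read from the data; inconclusive = at least half of replicates past the limit, but not all; inactive = fewer than half of replicates past the limit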
BB721 growth rt – growth inhibition of V. harveyi BB721, confirmation, cytotoxicity control for AI-2 quorum sensing inhibitors, strain BB721, absorbance OD600. 3% of 750 active. AID 2728, 2010. growth inhibition, % at 7.5 µM. Vibrio harveyi BB721 growth, 9 h. shares compounds with AI-2 QS mod;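 active = every replicate shows growth inhibition above 50%; inconclusive = at least half but not all replicates above 50% inhibition; inactive = under half of replicates above 50% inhibition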
AI-2 QS JMH597 – Vibrio harveyi AI-2 signaling luminescence modulation – JMH597 strain, confirmation. shares compounds with AI-2 QS mod. Vibrio harveyi JMH597 AI-2 quorum sensing luminescence, 9 h; luxN and CqsS knockout, AI-2 only. inhibition, % at 7.5 µM. 97% of 750 active;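 active = every replicate shows more than 75% inhibition of signal versus neutral control wells; inconclusive = half to three quarters of replicates exceed 75% inhibition; inactive = fewer than half of replicates exceed 75% inhibition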
* = called active by the depositor. This is a sample that favours compounds with a hit; in the whole collection about 0.72% have one here.

`O=C(NCCc1c[nH]c2ccccc12)c1ccc2c(c1)OCO2` gave PolyA inh -4.2, STK33 kinase inh -0.2, GSK3A inh 3.5, AI-2 QS mod -85.5*, CR mimetic SO 106.1, GSK3beta inhib -2.5, JMH597 growth rt 16.4, BB721 lum counter 93.0*, BB721 growth rt 11.4 and AI-2 QS JMH597 96.6*.
For COC(=O)c1ccccc1C(=O)c1ccc2c(c1)NC(=O)CO2 the results were PolyA inh -3.4, AI-2 QS mod 11.9, CR mimetic SO 109.0 and GSK3beta inhib 4.2.
For CC(C)(C)OC(=O)NCCc1nnc(SCc2ccccc2Cl)o1 the results were PolyA inh 8.6, STK33 kinase inh -0.6, GSK3A inh -2.9, AI-2 QS mod 13.2, CR mimetic SO 112.0 and GSK3beta inhib 3.3.
Screening CCOC(=O)C1CCCN(S(=O)(=O)c2cccs2)C1 (stereo not given) returned PolyA inh -0.1, STK33 kinase inh 0.4, GSK3A inh -1.3, AI-2 QS mod inconclusive, CR mimetic SO 94.5, GSK3beta inhib 2.3, JMH597 growth rt 16.8, BB721 lum counter 98.6*, BB721 growth rt -17.6 and AI-2 QS JMH597 99.8*.
For CCOc1ccc(NC(=O)C2CCN(S(=O)(=O)c3cccnc3)CC2)cc1 the results were PolyA inh 1.0, STK33 kinase inh -1.5, GSK3A inh -4.0, AI-2 QS mod -86.3*, CR mimetic SO 94.3, GSK3beta inhib -0.8, JMH597 growth rt 20.4, BB721 lum counter 95.0*, BB721 growth rt 14.2 and AI-2 QS JMH597 96.9*.
`O=C(NCCOc1ccccc1)c1cccc(S(=O)(=O)NCc2ccccc2)c1` gave PolyA inh -17.9, STK33 kinase inh -0.3, GSK3A inh -2.1, AI-2 QS mod -97.0*, CR mimetic SO 91.6, GSK3beta inhib 1.9, JMH597 growth rt inconclusive, BB721 lum counter 98.9*, BB721 growth rt 8.9 and AI-2 QS JMH597 99.3*.
`Cc1ccc(S(=O)(=O)N/N=C/c2ccc(C(=O)O)cc2)cc1` gave PolyA inh -12.8, STK33 kinase inh -0.1, GSK3A inh 4.5, AI-2 QS mod 11.7, CR mimetic SO 119.7 and GSK3beta inhib 0.8.
`Nc1cc(Oc2ccc(Cl)cc2Cl)nc(N)n1` gave PolyA inh 3.1, STK33 kinase inh -2.0, GSK3A inh -3.7, AI-2 QS mod -95.0*, CR mimetic SO 106.5, GSK3beta inhib -1.1, JMH597 growth rt 9.4, BB721 lum counter 98.6*, BB721 growth rt -15.2 and AI-2 QS JMH597 99.3*.
`O=C(CCc1ccccc1)c1nnc(-c2ccccc2)o1` gave PolyA inh -21.7, STK33 kinase inh -0.7, GSK3A inh -1.6, AI-2 QS mod -44.7, CR mimetic SO 78.2 and GSK3beta inhib 4.0.
